According to ChEMBL document CHEMBL1132955 (J Med Chem, 2000):

What was measured:
Human alphaherpesvirus 3 [1] = experiment: Evaluated for the anti-VZV activity, the concentration required to reduce VZV YS plaque formation after 5 days in HEL cell cultures compared to untreated controls.; assay type: functional, organism-based; details: Human alphaherpesvirus 3, ys, 120 h
Summary of the method: (§1)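 Confluent HEL fibroblasts infected with VZV at 20 PFU/well. Residual virus removed after 1-2 h adsorption. Cells then kept in MEM with 2% inactivated FCS, 1% L-glutamine and 0.3% sodium bicarbonate plus serial compound dilutions. […] OKA and YS strains are TK-competent; 07 and YS-R are TK-deficient.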

Human alphaherpesvirus 3 [2] = experiment: Evaluated for the anti-VZV, the concentration required to reduce VZV TK -07 ( thymidine kinase-deficient strain ) plaque formation after 5 days in HEL cell cultures compared to untreated controls.; assay type: functional, organism-based; details: Human alphaherpesvirus 3, tk-07, HEL, 120 h; summary of the method: as §1
Human alphaherpesvirus 3 [3] = experiment: (§2) cytostatic concentration required to reduce the HEL cell number by 50%. after 5 days in the absence of virus; assay type: functional; details: Human alphaherpesvirus 3, HEL, 120 h
Summary of the method: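 HEL cells in 96-well plates treated with graded compound concentrations without virus for 5 days. Cells then trypsinized and counted with a Coulter counter.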

Human alphaherpesvirus 3 [4] = experiment: Evaluated for the anti-VZV activity, the concentration required to reduce VZV OKA plaque formation after 5 days in HEL cell cultures compared to untreated controls.; assay type: functional, organism-based; details: Human alphaherpesvirus 3, oka, 120 h; summary of the method: as §1
Human alphaherpesvirus 3 [5] = experiment: (§3) Minimal cytotoxic concentration, the concentration required to cause a microscopically visible alteration of normal cell morphology.; assay type: functional
Summary of the method: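 Uninfected HEL cell cultures exposed to graded compound concentrations. Morphology inspected by microscope. MCC is the lowest concentration producing a visible change in normal cell morphology.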

Human alphaherpesvirus 3 [6] = experiment: Evaluated for the anti-VZV, the concentration required to reduce VZVTK-YS-R ( thymidine kinase-deficient strain ) plaque formation after 5 days in HEL cell cultures compared to untreated controls.; assay type: functional, organism-based; details: Human alphaherpesvirus 3, ys-r, 120 h; summary of the method: as §1
Human alphaherpesvirus 3 [7] = experiment: Evaluated for the anti-VZV, the concentration of compounds in uM required to reduce VZVTK-07 ( thymidine kinase-deficient strain ) plaque formation after 5 days in HEL cell cultures compared to untreated controls.; assay type: functional, organism-based; details: Human alphaherpesvirus 3, tk-07, HEL, 120 h
Human alphaherpesvirus 3 [8] = experiment: Evaluated for the anti-VZV, the concentration of compounds in uM required to reduce VZVTK-YS-R ( thymidine kinase-deficient strain ) plaque formation after 5 days in HEL cell cultures compared to untreated controls.; assay type: functional, organism-based; details: Human alphaherpesvirus 3, tkys-r, 120 h
Human alphaherpesvirus 3 [9] = experiment: Evaluated for the anti-VZV activity, the concentration of compounds in uM required to reduce VZV […] plaque formation after 5 days in HEL cell cultures compared to untreated controls.; assay type: functional, organism-based; details: Human alphaherpesvirus 3, ys, 120 h
Human alphaherpesvirus 3 [10] = experiment: Evaluated for the anti-VZV activity, the concentration of compounds in uM required to reduce VZV OKA Plaque formation after 5 days in HEL cell cultures compared to untreated controls.; assay type: functional, organism-based; details: Human alphaherpesvirus 3, oka, 120 h
Summary of the method: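 Confluent HEL fibroblasts infected with VZV at 20 PFU/well. Residual virus removed after 1-2 h adsorption. Cells then kept in MEM with 2% inactivated FCS, 1% L-glutamine and 0.3% sodium bicarbonate plus serial compound dilutions. OKA and YS strains are TK-competent; 07 and YS-R are TK-deficient.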

Human alphaherpesvirus 3 [11] = experiment: Evaluated for the anti-VZV activity, the concentration of compounds in uM required to reduce VZV TK-07 (thymidine kinase-deficient strain ) plaque formation after 5 days in HEL cell cultures compared to untreated controls.; details: Human alphaherpesvirus 3, tk-07, HEL, 120 h
Human alphaherpesvirus 3 [12] = experiment: Evaluated for the anti-VZV activity, the concentration of compounds in uM required to reduce VZV OKA plaque formation after 5 days in HEL cell cultures compared to untreated controls.; assay type: functional, organism-based; details: Human alphaherpesvirus 3, oka, 120 h; summary of the method: as §1
Human alphaherpesvirus 3 [13] = experiment: Evaluated for the anti-VZV, the concentration of compounds in uM required to reduce VZV TK-YS-R ( thymidine kinase-deficient strain ) plaque formation after 5 days in HEL cell cultures compared to untreated controls.; assay type: functional, organism-based; details: Human alphaherpesvirus 3, ys-r, 120 h; summary of the method: as §1
Human alphaherpesvirus 3 [14] = experiment: Evaluated for the anti-VZV activity, which is the concentration of compounds in uM required to reduce VZV YS plaque formation after 5 days in HEL cell cultures compared to untreated controls.; assay type: functional, organism-based; details: Human alphaherpesvirus 3, ys, 120 h; summary of the method: as §1
Human alphaherpesvirus 3 [15] = experiment: as §3; assay type: functional; details: Human alphaherpesvirus 3, t
Human alphaherpesvirus 3 [16] = experiment: as §2; assay type: functional; details: Human alphaherpesvirus 3, t, 120 h
Summary of the method: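 HEL fibroblasts, grown in MEM with 10% inactivated FCS, 1% L-glutamine and 0.3% sodium bicarbonate, were treated in 96-well cultures with varying compound concentrations for 5 days without virus. Cells were then trypsinized and counted with a Coulter counter. The value is the concentration giving 50% reduction in cell number.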

## O=c1nc2oc(-c3ccccc3)cc2cn1[C@H]1C[C@H](O)[C@@H](CO)O1
Human alphaherpesvirus 3 [1]
  EC50: 160 nM
Human alphaherpesvirus 3 [2]
  EC50: > 200000 nM
Human alphaherpesvirus 3 [3]
  CC50: > 200000 nM
Human alphaherpesvirus 3 [4]
  EC50: 280 nM
Human alphaherpesvirus 3 [5]
  MCC: > 200 µM
Human alphaherpesvirus 3 [6]
  EC50: 162000 nM

## O=c1nc2oc(-c3ccc(Cl)cc3)cc2cn1[C@H]1C[C@H](O)[C@@H](CO)O1
Human alphaherpesvirus 3 [7]
  EC50: > 50000 nM
Human alphaherpesvirus 3 [8]
  EC50: > 50000 nM
Human alphaherpesvirus 3 [9]
  EC50: 100 nM
Human alphaherpesvirus 3 [5]
  MCC: 200 µM
Human alphaherpesvirus 3 [10]
  EC50: 100 nM

## CCCCCCCCc1ccc(-c2cc3cn([C@H]4C[C@H](O)[C@@H](CO)O4)c(=O)nc3o2)cc1
Human alphaherpesvirus 3 [7]
  EC50: > 20000 nM
Human alphaherpesvirus 3 [8]
  EC50: > 20000 nM
Human alphaherpesvirus 3 [9]
  EC50: 27 nM
Human alphaherpesvirus 3 [3]
  CC50: > 200000 nM
Human alphaherpesvirus 3 [5]
  MCC: > 20 µM
Human alphaherpesvirus 3 [10]
  EC50: 40 nM

## Cc1ccc(-c2cc3cn([C@H]4C[C@H](O)[C@@H](CO)O4)c(=O)nc3o2)cc1
Human alphaherpesvirus 3 [11]
  EC50: 103000 nM
Human alphaherpesvirus 3 [12]
  EC50: 60 nM
Human alphaherpesvirus 3 [3]
  CC50: > 200000 nM
Human alphaherpesvirus 3 [5]
  MCC: > 200 µM
Human alphaherpesvirus 3 [13]
  EC50: > 200000 nM
Human alphaherpesvirus 3 [14]
  EC50: 60 nM

## CCCCCCCCCCc1cc2cn([C@H]3C[C@H](O)[C@@H](CO)O3)c(=O)nc2o1
Human alphaherpesvirus 3 [7]
  EC50: > 50000 nM
Human alphaherpesvirus 3 [8]
  EC50: > 50000 nM
Human alphaherpesvirus 3 [9]
  EC50: 8 nM
Human alphaherpesvirus 3 [3]
  CC50: > 50000 nM
Human alphaherpesvirus 3 [5]
  MCC: > 50 µM
Human alphaherpesvirus 3 [10]
  EC50: 15 nM

## Nc1nc2c(ncn2COCCO)c(=O)[nH]1 [ACYCLOVIR]
Human alphaherpesvirus 3 [3]
  CC50: > 200000 nM
Human alphaherpesvirus 3 [5]
  MCC: > 200 µM

## CCCCCCCCc1cc2cn([C@H]3C[C@H](O)[C@@H](CO)O3)c(=O)nc2o1
Human alphaherpesvirus 3 [7]
  EC50: > 50000 nM
Human alphaherpesvirus 3 [8]
  EC50: > 50000 nM
Human alphaherpesvirus 3 [9]
  EC50: 24 nM
Human alphaherpesvirus 3 [12]
  EC50: 8 nM
Human alphaherpesvirus 3 [3]
  CC50: > 50000 nM
Human alphaherpesvirus 3 [5]
  MCC: > 50 µM

## CCCCCCCCCc1cc2cn([C@H]3C[C@H](O)[C@@H](CO)O3)c(=O)nc2o1
Human alphaherpesvirus 3 [7]
  EC50: > 200000 nM
Human alphaherpesvirus 3 [8]
  EC50: > 200000 nM
Human alphaherpesvirus 3 [9]
  EC50: 20 nM
Human alphaherpesvirus 3 [3]
  CC50: > 200000 nM
Human alphaherpesvirus 3 [5]
  MCC: > 200 µM
Human alphaherpesvirus 3 [10]
  EC50: 20 nM

## O=c1nc2oc(-c3ccc(Br)cc3)cc2cn1[C@H]1C[C@H](O)[C@@H](CO)O1
Human alphaherpesvirus 3 [7]
  EC50: > 50000 nM
Human alphaherpesvirus 3 [8]
  EC50: > 50000 nM
Human alphaherpesvirus 3 [9]
  EC50: 500 nM
Human alphaherpesvirus 3 [5]
  MCC: 50 µM
Human alphaherpesvirus 3 [10]
  EC50: 500 nM

## O=c1[nH]c(=O)n([C@H]2C[C@H](O)[C@@H](CO)O2)cc1/C=C/Br [BRIVUDINE]
Human alphaherpesvirus 3 [7]
  EC50: > 150000 nM
Human alphaherpesvirus 3 [8]
  EC50: > 150000 nM
Human alphaherpesvirus 3 [9]
  EC50: 3 nM
Human alphaherpesvirus 3 [15]
  MCC: > 400 µM
Human alphaherpesvirus 3 [16]
  CC50: > 400000 nM
Human alphaherpesvirus 3 [10]
  EC50: 3 nM
